The text below walks through data of PubChem BioAssay AID624315 (Broad Institute, 2012).

The structures appear in SMILES notation. “And” between values parts separate entries of the source, which are not always exact repeats. Identical values can stand only once. The source made the active and inactive calls.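 How the source made its calls: active means compounds lowering cell ATP signal whose fitted IC50 is at or below twice the top valid tested dose; inconclusive means flat fit with 30 to 70% inhibition, or poor fit; inactive means the rest.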 A value given as a limit tells only on which side of the number the result lay.

In the first assay the test system is SK-MEL-5 melanoma viability, CellTiter-Glo ATP, 24 h. The assay can be described thus: SK-MEL-5 parental cell viability reduction, dose response, orthogonal assay for MITF inhibitor project, CellTiter-Glo luminescence, dry powder samples, set 3 (AID 624315).
Details: not given
In a few lines: (§1)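 Material: SK-MEL-5 human melanoma cells, parental non-reporter line | Doses: Multi-dose compound pinning | Medium: Phenol red-free medium | Measure: Cell viability inferred from cellular ATP level | Schedule: 24 h treatment at 37 °C, 5 min RT before reading | Technique: CellTiter-Glo luminescence measuring cellular ATP content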
Regarding `O=C1C(NS(=O)(=O)c2cccs2)=C(N2CCCCC2)C(=O)c2ccccc21`, the IC50 was > 70 µM (inactive).

On to `CCN1CCN(C2=C(NC(=O)c3ccccc3)C(=O)c3ccccc3C2=O)CC1`, for which the IC50 is 8.63 µM.

As for `CN1CCN(C2=C(NS(=O)(=O)c3ccc(Br)cc3)C(=O)c3ccccc3C2=O)CC1`, the IC50 was > 70 µM (inactive).

In the case of `Cc1ccc(C(=O)NC2=C(c3ccccc3)C(=O)c3ccccc3C2=O)o1`, the IC50 is 23.6 µM.

In the case of `COc1ccc(C2=C(NC(=O)c3ccc4ccccc4c3)C(=O)c3ccccc3C2=O)cc1`, the IC50 is > 70 µM (inactive).

For `NC1=C(NC(=O)c2ccccc2)C(=O)c2ccccc2C1=O`, the IC50 was 19.8 µM.

Consider `COc1ccc(C2=C(NC(=O)c3ccccc3Cl)C(=O)c3ccccc3C2=O)cc1`, for which the IC50 is 17.6 µM.

`O=C1C(NS(=O)(=O)c2ccc(Br)cc2)=C(N2CCOCC2)C(=O)c2ccccc21`: the IC50 was 35.4 µM.

For the molecule `COc1cccc(C2=C(NC(=O)c3ccccc3)C(=O)c3ccccc3C2=O)c1`, the IC50 is 22.5 µM.

With `CCN1CCN(C2=C(N(C)C(C)=O)C(=O)c3ccccc3C2=O)CC1`, the half-maximal inhibitory concentration (IC50) is 6.41 µM.

For the molecule `O=C(NC1=C(c2ccccc2)C(=O)c2ccccc2C1=O)c1ccccc1`, the IC50 was 26.1 µM.

In the case of `C=CCNC1=C(Cl)C(=O)c2ccccc2C1=O`, the IC50 is 9.72 µM and 12.1 µM.

For `CC(=O)NC1=C(c2cccc(Cl)c2)C(=O)c2ccccc2C1=O`, the half-inhibitory concentration (IC50) is 14 µM.

Consider `O=C(NC1=C(N2CCOCC2)C(=O)c2ccccc2C1=O)c1ccc(Br)cc1`, for which the half-inhibitory concentration (IC50) was 32 µM.

With `CC(=O)N(C)C1=C(N2CCN(C)CC2)C(=O)c2ccccc2C1=O`, the IC50 was 4.63 µM.

Turning to `CCN1c2ccccc2NC2N=C(OC)C(c3ccccc3)C21` (stereo not drawn), the IC50 is 23.9 µM.

As to `COC1=C(NS(=O)(=O)c2ccccc2)C(=O)c2ccccc2C1=O`, the IC50 was 21.7 µM.

For `O=C(NC1=C(Cl)C(=O)c2ccccc2C1=O)c1ccccc1`, the IC50 was 9.1 µM.

In the case of `C=CCNC1=C(N2CCCCC2)C(=O)c2ccccc2C1=O`, the IC50 is 5.3 µM.

Turning to `C=CCNC1=C(N2CCSCC2)C(=O)c2ccccc2C1=O`, the IC50 is 10.9 µM.

On to `NC1=CC(=O)c2ccccc2C1=O`, for which the IC50 was 12.4 µM.

For the molecule `C=CCNC1=C(NCCN(CC)CC)C(=O)c2ccccc2C1=O`, the IC50 is 14 µM.

For `O=C(NC1=C(c2ccc(Oc3ccccc3)cc2)C(=O)c2ccccc2C1=O)c1ccccc1`, the IC50 was > 70 µM (inactive).

As for `O=C(NC1=C(c2ccc(OC(F)(F)F)cc2)C(=O)c2ccccc2C1=O)c1ccc(Br)cc1`, the IC50 is > 70 µM (inactive).

As for `C=CCNC1=C(N(C)C(C)=O)C(=O)c2ccccc2C1=O`, the IC50 was 0.79 µM.

Turning to `Cc1nc2ccccc2n1/N=C/c1ccc([N+](=O)[O-])s1`, the 50% inhibitory concentration (IC50) was 20.1 µM.

Take `COc1ccc(C2=C(NC(C)=O)C(=O)c3ccccc3C2=O)cc1`: the concentration for half-maximal inhibition (IC50) is 13.9 µM.

Regarding `COc1ccc(C2=C(NC(=O)c3cccc(Cl)c3)C(=O)c3ccccc3C2=O)cc1`, the IC50 is 27.7 µM.

As to `CN1CCN(C2=C(NC(=O)c3ccccc3)C(=O)c3ccccc3C2=O)CC1`, the IC50 was 9.27 µM.

Take `O=C(NC1=C(N2CCN(c3ccccc3)CC2)C(=O)c2ccccc2C1=O)c1ccccc1`: the IC50 was > 70 µM (inactive).

On to `O=C1C(Nc2ccccc2)=C(N2CCN(c3ccccc3)CC2)C(=O)c2ccccc21`, for which the IC50 is > 70 µM (inactive).

Consider `CC(=O)N(C)C1=C(N2CCCCC2)C(=O)c2ccccc2C1=O`, for which the IC50 is 4.42 µM.

Regarding `CC(=O)NC1=C(c2ccc(Cl)cc2)C(=O)c2ccccc2C1=O`, the IC50 is 13.4 µM.

Turning to `C[C@@H](NC1=C(Nc2ccccc2)C(=O)c2ccccc2C1=O)c1ccccc1`, the IC50 is > 70 µM (inactive).

Consider `CN1CCN(C2=C(NS(=O)(=O)c3ccc(Br)s3)C(=O)c3ccccc3C2=O)CC1`, for which the IC50 is 30 µM.

In the case of `CN1CCN(C2=C(Nc3ccccc3)C(=O)c3ccccc3C2=O)CC1`, the IC50 is 23.4 µM.

With `C=CCNC1=C(NCCCN(CC)CC)C(=O)c2ccccc2C1=O`, the IC50 was 15.6 µM.

For `CC(=O)NC1=C(c2ccc3c(c2)oc2ccccc23)C(=O)c2ccccc2C1=O`, the IC50 is 25.3 µM.

With `O=C1C(NS(=O)(=O)c2ccc(Br)cc2)=C(c2ccc(OC(F)(F)F)cc2)C(=O)c2ccccc21`, the IC50 was > 70 µM (inactive).

Regarding `C=CCNC1=C(N2CCOCC2)C(=O)c2ccccc2C1=O`, the IC50 is 11 µM.

Consider `CC1CCN(CC(CS(=O)(=O)c2ccc([N+](=O)[O-])cc2)N2CCC(C)CC2)CC1` (stereo not drawn), for which the IC50 is > 70 µM (inactive).

With `O=C1C(NS(=O)(=O)c2ccc(Br)cc2)=C(c2ccccc2)C(=O)c2ccccc21`, the IC50 is > 70 µM (inactive).

As to `C=CCNC1=C(N2CCN(CC)CC2)C(=O)c2ccccc2C1=O`, the half-inhibitory concentration (IC50) was 17.9 µM.

Consider `O=C(NC1=C(N2CCSCC2)C(=O)c2ccccc2C1=O)c1ccccc1`, for which the 50% inhibitory concentration (IC50) is 29.9 µM.

In the case of `O=C1C(Nc2ccccc2)=C(N2CCOCC2)C(=O)c2ccccc21`, the IC50 is 27 µM.

Turning to `COc1ccc(C(=O)NC2=C(c3ccc(OC)cc3)C(=O)c3ccccc3C2=O)cc1`, the IC50 was 15.6 µM.

As for `CCN1CCN(C2=C(NC(=O)c3ccc(Br)cc3)C(=O)c3ccccc3C2=O)CC1`, the IC50 was 8.82 µM.

For the molecule `COc1ccc(C2=C(NC(=O)c3ccc(Cl)cc3)C(=O)c3ccccc3C2=O)cc1`, the IC50 was 34.6 µM.

As for `O=C(NC1=C(c2ccccc2)C(=O)c2ccccc2C1=O)c1ccco1`, the IC50 is 25.7 µM.

Take `CCN(CC)CCCNC1=C(N(C)C(C)=O)C(=O)c2ccccc2C1=O`: the IC50 is 5.52 µM.

For the molecule `C=C1C(=O)OC2C1CC/C(C)=C\CCC1(C)OC21` (stereo not drawn), the IC50 was > 47 µM (inactive).

Take `O=C1C(Nc2ccccc2)=C(N2CCCCC2)C(=O)c2ccccc21`: the IC50 is 18.1 µM.

Consider `O=C(NC1=C(N2CCOCC2)C(=O)c2ccccc2C1=O)c1ccccc1`, for which the 50% inhibitory concentration (IC50) was 20.1 µM.

In the case of `CN1CCN(C2=C(NS(=O)(=O)c3ccccc3)C(=O)c3ccccc3C2=O)CC1`, the half-inhibitory concentration (IC50) is 18.2 µM.

Regarding `COc1ccc(C2=C(NC(=O)c3ccc(OC)cc3-c3cccc(OC)c3)C(=O)c3ccccc3C2=O)cc1`, the IC50 is > 70 µM (inactive).

Consider `CC(=O)NC1=C(c2ccccc2)C(=O)c2ccccc2C1=O`, for which the IC50 was 18.3 µM.

For the molecule `CCN(CC)CCCNC1=C(Nc2ccccc2)C(=O)c2ccccc2C1=O`, the IC50 is 34 µM.

With `C=CCNC1=C(N2CCN(C)CC2)C(=O)c2ccccc2C1=O`, the IC50 was 25.3 µM.

For `COc1cccc(-c2cc(C(=O)NC3=C(Cl)C(=O)c4ccccc4C3=O)ccc2OC)c1`, the IC50 was 34 µM.

Turning to `CCN1CCN(C2=C(Nc3ccccc3)C(=O)c3ccccc3C2=O)CC1`, the concentration for half-maximal inhibition (IC50) was 28.1 µM.

For the molecule `CN1CCN(C2=C(NS(=O)(=O)c3cccs3)C(=O)c3ccccc3C2=O)CC1`, the IC50 is > 70 µM (inactive).

As to `CC(=O)N(C)C1=C(N2CCOCC2)C(=O)c2ccccc2C1=O`, the IC50 is 10.1 µM.

Turning to `CN1CCN(C2=C(NC(=O)c3ccc(Br)cc3)C(=O)c3ccccc3C2=O)CC1`, the IC50 is 6.69 µM.

For `COc1ccc(C(=O)NC2=C(c3ccc(OC(F)(F)F)cc3)C(=O)c3ccccc3C2=O)cc1`, the IC50 was > 70 µM (inactive).

For `O=C1C(Nc2ccccc2)=C(NS(=O)(=O)c2ccccc2[N+](=O)[O-])C(=O)c2ccccc21`, the IC50 is > 70 µM (inactive).

Regarding `COc1ccc(S(=O)(=O)N(C(C)=O)c2ccc(OC(C)=O)c3ccccc23)cc1[N+](=O)[O-]`, the IC50 is 31.6 µM.

For the molecule `O=C1C(NS(=O)(=O)c2ccc(Br)s2)=C(N2CCSCC2)C(=O)c2ccccc21`, the IC50 is > 70 µM (inactive).

As to `COc1ccc(C2=C(NC(=O)c3ccccc3OC)C(=O)c3ccccc3C2=O)cc1`, the IC50 was > 70 µM (inactive).

For `O=C1C=C(Nc2ccccc2)C(=O)c2ccccc21`, the IC50 is 5.05 µM.

`COc1ccc(C2=C(NC(=O)c3cccc(OC)c3)C(=O)c3ccccc3C2=O)cc1`: the IC50 is 29 µM.

Take `O=C(NC1=C(c2ccccc2)C(=O)c2ccccc2C1=O)c1ccc(Br)cc1`: the IC50 was > 70 µM (inactive).

For the molecule `C=CCNC1=C(NS(=O)(=O)c2ccc(Br)cc2)C(=O)c2ccccc2C1=O`, the half-maximal inhibitory concentration (IC50) is 29.9 µM.

Test system in the next assay: not listed separately
The description is as above. To be noted: SK-MEL-5 melanoma viability, CellTiter-Glo ATP, 24 h; at 35 µM (top of the series). In short, it runs like this:
as §1
As to `C=CCNC1=C(NCC=C)C(=O)c2ccccc2C1=O`, the activity change, negative = inhibition is -5.12% (inactive).
